Experimental data from ChEMBL document CHEMBL1123149, “Synthesis and antineoplastic evaluations of 5,8-bis[(aminoalkyl)amino]-1-azaanthracene-9,10-diones” (1985).
In brackets after ≈: the same amount, converted by molar mass. Activity calls are given as the source filed them. The rule behind the calls is not given here.

Experiments:
L1210 = experiment: In vitro growth inhibitory effect against L1210 murine leukemia cells was determined; format: functional; details: Mus musculus, read-out: ID50 (the source's name)
Outline: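 L1210 cells, 10^5 cells/tube in 4 mL, exposed continuously 96 h to drug added in Me2SO (≤40 μL per culture) at final 0.01, 0.1 and 10 μg/mL, triplicate.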

Mus musculus [1] = experiment: Activity against L1210 leukemia cells was studied in mice at 30 mg/kg and determined as MST(treated)/MST(control) x100; format: functional
Mus musculus [2] = experiment: Activity against L1210 leukemia cells was studied in mice at 15 mg/kg and determined as MST(treated)/MST(control) x100; format: functional
Mus musculus [3] = experiment: Activity against L1210 leukemia cells was studied in mice at 100 mg/kg and determined as MST(treated)/MST(control) x100; Toxic; format: functional, organism-based; design: dose 100 mg/kg
Mus musculus [4] = experiment: Activity against L1210 leukemia cells was studied in mice at 100 mg/kg and determined as MST(treated)/MST(control) x100; Inactive; format: functional, organism-based; design: dose 100 mg/kg
Mus musculus [5] = experiment: Activity against L1210 leukemia cells was studied in mice at 50 mg/kg and determined as MST(treated)/MST(control) x100; format: functional
Mus musculus [6] = experiment: Activity against L1210 leukemia cells was studied in mice at 25 mg/kg and determined as MST(treated)/MST(control) x100; format: functional

| SMILES | IC50 (L1210) [mg/L] | other results |
| --- | --- | --- |
| CN(C)CCCNc1ccc(NCCCN(C)C)c2c1C(=O)c1cccnc1C2=O | 1.7 (≈ 4.15 µM) | – |
| CC(=O)NCCNc1ccc(NCCNC(C)=O)c2c1C(=O)c1cccnc1C2=O | > 10 | – |
| CN(C)CCNc1ccc(NCCN(C)C)c2c1C(=O)c1ccccc1C2=O | 0.08 (≈ 0.21 µM) | T/C (Mus musculus [1]): 150%; T/C (Mus musculus [2]): 117% |
| CCN(CC)CCNc1ccc(NCCN(CC)CC)c2c1C(=O)c1ccccc1C2=O | 0.3 (≈ 0.687 µM) | – |
| CCN(CC)CCNc1ccc(NCCN(CC)CC)c2c1C(=O)c1cccnc1C2=O | 2.4 (≈ 5.48 µM) | T/C (Mus musculus [3]): Toxic |
| O=C1c2cccnc2C(=O)c2c(O)ccc(O)c21 | 0.18 (≈ 0.746 µM) | T/C (Mus musculus [4]): inactive |
| CN(C)CCNc1ccc(NCCN(C)C)c2c1C(=O)c1cccnc1C2=O | 0.16 (≈ 0.419 µM) | T/C (Mus musculus [5]): 130%; T/C (Mus musculus [6]): 120% |
